Source: PubChem
DENV2 CPE: protects cells from dengue virus 2 cytopathic effect; DENV2-infected cells, cytopathic effect rescue, plate reader; CPE inhibition, % at 9.99 µM; actives 1.7% (n = 350,000); AID 651640; in the data active = CPE inhibition above about 20%, passing the limit was not always enough; inconclusive = no clear call, values can overlap the other calls; tested in BHK-21 cells;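 note: 0% = median of neutral control wells and 100% = median of positive control wells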
Xi reactivation: reactivates the inactive X chromosome in mouse fibroblasts | XiGFP mouse fibroblasts, % GFP-positive cells imaging, 3 d; cells co-treated with 5-aza-dC sensitizer; scaled so ellipticine positive control = 100% | activation, % at 7.58 µM | actives 0.055% (n = 360,000);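 active = mean normalized replicate activation at least 10% and every replicate at or above 10%; inconclusive = only one of the two criteria met; inactive = mean below 10% and not all replicates reach 10%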;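 note: 0% = median of on-plate neutral control wells and 100% = ellipticine 6 µM median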
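Assay system: SV40-immortalized XiGFP fibroblast cells, line 68-5-11; buffer or medium: DMEM plus 5-aza-dC sensitizer; compound: one concentration, pinned; timing: compounds 3 days, fix/stain 15 min at room temperature; benchmarks: positive control ellipticine, 6 µM final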
ARNT-TACC3 inh: disruptors of human ARNT/TACC3 interaction; AID 623870; actives 0.66% (n = 390,000); inhibition, % at 9.99 µM; AlphaScreen His-ARNT PAS-B/GST-TACC3 binding, luminescence; TACC3 fragment carries E629A point mutation; Q9Y6A5;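 active = mean inhibition of replicates at least 50% and at least half of replicates each reaching 50%; inconclusive = half or more replicates reach 50% but mean below 50%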;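 note: 0% = complete ARNT plus TACC3 wells and 100% = ARNT alone without TACC3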
FGF22 binding: FGF22 (human) thermal shift binding; Q9HCT0; actives 1.5% (n = 340,000); recombinant FGF22 thermal shift, SYPRO orange fluorescence; percent of sucrose octasulfate shift, DMSO zero; AID 651658; activity (Tm shift, normalised), % at 9.99 µM;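 active = mean Tm shift, scaled 0 neutral to 100 positive control, at about 1.3% or above, every replicate too, limit read from the data; inconclusive = no clear call, values can overlap the other calls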
Target sequence (Q9HCT0 whole entry, looked up): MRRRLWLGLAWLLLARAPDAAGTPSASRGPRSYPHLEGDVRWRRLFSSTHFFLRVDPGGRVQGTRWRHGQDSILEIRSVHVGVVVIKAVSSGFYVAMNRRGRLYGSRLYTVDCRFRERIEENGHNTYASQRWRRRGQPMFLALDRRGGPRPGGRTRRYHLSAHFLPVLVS
FN deposit inh: fibronectin deposition inhibition | actives 0.086% (n = 350,000) | AH1F fibroblasts, Alexa488-fibronectin deposition fluorescence, overnight | inhibition, % at 12.6 µM;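 active = mean inhibition across replicates of 30% or more, regardless of how many single replicates reach that level; inconclusive = mean under 30% yet at least half of replicates reach 30%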;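 note: positive control wells lacked labelled fibronectin entirely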
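Assay system: AH1F fibroblasts / Quantity: 10000 cells per well / Medium: DMEM plus 2% serum, read in PBS / Reagent: labelled fibronectin 24 nM / Dosing: single dose, pinned / Times: 1 h cell attachment, overnight exposure to compound and label / Signal: fluorescence, ex 485 nm, em 525 nm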
SIRT5 inh: blocks human SIRT5 desuccinylation of peptide. Q9NXA8. inhibition, % at 15 µM. Purified SirT5, succinyl-peptide AMC, trypsin-coupled fluorescence. actives 1.1% (n = 330,000); in the data active = inhibition above about 15%; inconclusive = no clear call, values can overlap the other calls
Target sequence (Q9NXA8 whole entry, looked up): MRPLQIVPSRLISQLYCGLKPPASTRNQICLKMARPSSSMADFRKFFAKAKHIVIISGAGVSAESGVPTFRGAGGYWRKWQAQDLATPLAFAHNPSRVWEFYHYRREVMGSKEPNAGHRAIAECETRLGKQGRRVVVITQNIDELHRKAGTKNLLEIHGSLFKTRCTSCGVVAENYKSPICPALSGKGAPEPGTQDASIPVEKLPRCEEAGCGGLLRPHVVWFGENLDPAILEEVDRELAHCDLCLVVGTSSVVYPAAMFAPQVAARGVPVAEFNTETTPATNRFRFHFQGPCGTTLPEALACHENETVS
The depositor's hits bear a star; ? = inconclusive; · = not tested or not shown. Sampled rows, rich in hits. Any-hit rate of the full collection: about 3.8%.

SMILES	DENV2 CPE	Xi reactivation	ARNT-TACC3 inh	FGF22 binding	FN deposit inh	SIRT5 inh
C/C=C/c1ccc2c(c1)O[C@H](CN(C)Cc1ccc(C(=O)O)cc1)[C@@H](C)CN([C@H](C)CO)S2(=O)=O	-0.5	-0.7	5.1	-0.1	·	-1.0
C[C@@H](NC(=O)C[C@@H]1C[C@@H]2c3cc(NS(C)(=O)=O)ccc3O[C@@H]2[C@@H](CO)O1)c1ccccc1	12.3	0.1	-4.2	0.4	·	-1.7
C[C@@H]1CN([C@H](C)CO)C(=O)Cc2cc(NC(=O)C3CCCCC3)ccc2O[C@@H]1CN(C)Cc1ccc(Cl)c(Cl)c1	0.7	0.0	·	-0.7	12.9	5.7
C[C@H](O)C#Cc1cnc2c(c1)C(=O)N([C@H](C)CO)C[C@@H](C)[C@H](CN(C)Cc1cccc(C(=O)O)c1)O2	4.5	-0.8	-2.1	-0.5	·	-2.2
CC1(C)SC2C(C(=O)O)N=C(Cc3ccccc3)N2C1C(=O)O (stereo not given)	-7.8	0.2	70.6*	0.2	-4.4	8.6
O=C(O)/C(=C\c1cccc(F)c1)c1ccc(S(=O)(=O)N2CCCC2)s1	14.2	-0.4	-7.8	-0.2	2.0	3.2
O=S(=O)(NCc1ccc(F)cc1)c1ccccc1Br	30.7*	0.2	-0.6	-0.1	2.6	·
C[C@@H]1CN([C@H](C)CO)S(=O)(=O)c2ccc(-c3cncnc3)cc2O[C@H]1CN(C)Cc1ccncc1	5.4	0.1	1.5	0.1	·	17.1*
COCCCN1C(=O)C(CC(=O)NC2CCCCC2)CC(C(=O)N(C(C)C)C(C)C)=C1C (stereo not given)	26.6*	·	·	-0.4	3.3	-6.9
COc1cccc(CN(C)CCCn2ccc(NC(=O)OCc3ccccc3)nc2=O)c1	-4.5	0.0	-5.0	0.0	-6.0	-0.9
CCNC(=O)C[C@@H]1CC[C@H]2[C@H](COc3ccc(NC(=O)Nc4ccc(F)cc4)cc3C(=O)N2C)O1	8.1	0.3	-13.5	0.1	-9.8	4.9
COc1ccc(CN(C)C[C@H]2Oc3c(NC(=O)Nc4c(C)noc4C)cccc3C(=O)N([C@H](C)CO)C[C@H]2C)cc1	2.8	0.2	-13.0	0.0	·	-3.6
CCn1c2ccccc2c2cc(NC(=O)COC(=O)c3cc(OC)c(OC)cc3OC)ccc21	40.9*	0.2	-4.4	42.9	0.7	-4.9
O=C(C[C@@H]1CC[C@@H]2[C@H](COC[C@@H](O)CN2Cc2cccc(C(F)(F)F)c2)O1)NCc1ccncc1	-2.7	-0.1	11.1	0.1	2.6	6.1
O=C(/C=C1\SC(=O)NC1=O)Nc1ccc(C(=O)O)cc1	0.0	-0.2	-3.2	-0.2	1.0	0.9
O=C(COC(=O)/C=C/c1cccs1)Nc1ccccc1Cl	0.5	0.0	2.1	43.2*	-1.6	-1.0
O=c1nc(N2CCOCC2)nc(N/N=C/c2ccc3c(c2)OCO3)[nH]1	3.0	0.0	-10.5	43.8*	3.6	6.9
COc1ccc(-c2ccc(SCC(=O)Nc3cccc(C(C)=O)c3)nn2)cc1OC	1.7	0.2	-0.3	43.0*	24.7	-1.5
CCOc1cc(/C=C2\SC(=N)N(c3nonc3N)C2=O)ccc1OCC(N)=O	·	0.1	-0.3	·	-7.1	·
CC(C)OC(=O)CSc1nc(Cc2cccs2)nc2ccccc12	0.1	0.0	·	44.2*	9.9	0.0
CCN(CC)CCN(C(=O)Cn1nnc(-c2ccc(OC)c(OC)c2)n1)C(C(=O)NC1CCCC1)c1ccc(F)cc1 (stereo not given)	1.4	·	-5.4	1.7*	·	-2.1
COc1ccc(-c2nnn(CC(=O)N(CCO)C(C(=O)NC3CCCC3)c3ccncc3)n2)cc1 (stereo not given)	·	0.7	-4.6	43.2*	6.8	-3.3
O=C1NC(=O)C2(Br)Nc3ccc(Br)cc3C(=O)C2N1 (stereo not given)	14.5	-0.1	12.5	1.4*	-1.9	0.6
O=C(O)CCN1CCc2ccccc21	·	·	-5.3	·	-6.8	·
CSc1nnc(-c2cc3c(s2)-c2ccccc2CC3)o1	·	·	-2.8	·	·	·
SMILES	DENV2 CPE	Xi reactivation	ARNT-TACC3 inh	FGF22 binding	FN deposit inh	SIRT5 inh
O=C(O)C[C@H]1C[C@@H]2c3cc(NC(=O)Nc4ccc(C(F)(F)F)cc4)ccc3O[C@@H]2[C@H](CO)O1	3.3	0.0	3.4	·	6.2	-0.3
Cc1ccc(NC(=O)C2CCN(C(=O)c3ccco3)CC2)cc1C	1.4	·	1.7	0.3	0.3	79.2*
Cc1cccc(NC(=O)C(=O)N/N=C/c2ccncc2)c1	-13.8	0.0	·	43.5*	-4.3	0.8
CCC(=O)Nc1ccc2c(c1)C(=O)N(C)C[C@H](OC)[C@@H](C)CN(C(=O)COC)[C@H](C)CO2	4.5	-0.5	-18.9	0.0	2.2	·
CN(C)C(=O)c1ccc(-c2ccc3c(c2)[C@@H]2[C@@H](CCN2C(=O)c2ccc(F)cc2)[C@H](CO)N3C)cc1	-16.1	0.1	-11.4	0.0	30.9*	2.4
Cc1ccccc1NC(=O)/C=C1\SC(=O)NC1=O	5.5	0.0	-1.5	43.9*	16.5	-1.1
COc1cccc(CN2CC3(CCN(Cc4ccccn4)CC3)c3c([nH]c4cc(OC)ccc34)[C@@H]2CO)c1	3.3	0.0	·	·	·	-2.7
C[C@@H]1CCCCO[C@@H](CN(C)C(=O)CCCN(C)C)[C@H](C)CN([C@H](C)CO)C(=O)c2cc(NC(=O)Nc3ccc(F)cc3)ccc2O1	-5.3	-0.2	6.5	·	·	-1.2
O=C(c1ccncc1)N1C[C@H]2[C@@H](c3ccccc31)[C@@H](CO)N2Cc1ccccc1F	5.1	0.0	2.1	0.2	5.7	-4.7
O=C(N/N=C/c1ccccn1)c1cc([N+](=O)[O-])cc([N+](=O)[O-])c1	-7.6	0.1	60.5*	0.1	15.2	-0.3
CC(C)(C)[S@@](=O)N1Cc2cc(C(=O)N3CCOCC3)nc(-c3cccc(C4=CCCC4)c3)c2[C@H]1CCO	·	-0.1	·	·	2.3	·
